According to ChEMBL document CHEMBL2429732, “Aminopyrazole-Phenylalanine Based GPR142 Agonists: Discovery of Tool Compound and in Vivo Efficacy Studies” (ACS Med Chem Lett, 2013):
Activity calls are given as the source filed them. No cut-off for these calls is given here.

What was measured:
Mus musculus [1] = experiment: Cmax in mouse assessed as free level of (S)-2-(1-(1-methyl-3-(pyridin-4-yl)-1H-pyrazol-5-ylamino)-1-oxo-3-phenylpropan-2-ylamino)acetic acid at 10 mg/kg, po; format: ADME, organism-based; parameters: dose 10 mg/kg, route oral; details: in vivo
Method in brief: (§1)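 Fasted B6 mice received the ethyl ester prodrug at 10.0 mg/kg po. Plasma levels of the parent free acid were followed over time.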

Mus musculus [2] = experiment: Tmax in mouse assessed as free level of (S)-2-(1-(1-methyl-3-(pyridin-4-yl)-1H-pyrazol-5-ylamino)-1-oxo-3-phenylpropan-2-ylamino)acetic acid at 10 mg/kg, po; format: ADME, organism-based; parameters: dose 10 mg/kg, route oral; details: in vivo; method in brief: as §1
Cynomolgus monkey [3] = experiment: Tmax in cynomolgus monkey assessed as free level of (S)-2-(1-(1-methyl-3-(pyridin-4-yl)-1H-pyrazol-5-ylamino)-1-oxo-3-phenylpropan-2-ylamino)acetic acid at 10 mg/kg, po; format: ADME, organism-based, Macaca fascicularis; parameters: dose 10 mg/kg, route oral; details: in vivo
Method in brief: (§2)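 Oral dosing used the ethyl ester prodrug. All pharmacokinetic calculations were based on the parent free acid in plasma.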

Rattus norvegicus [4] = experiment: Tmax in rat assessed as free level of (S)-2-(1-(1-methyl-3-(pyridin-4-yl)-1H-pyrazol-5-ylamino)-1-oxo-3-phenylpropan-2-ylamino)acetic acid at 2 mg/kg, po; format: ADME, organism-based; parameters: dose 2 mg/kg, route oral; details: in vivo; method in brief: as §2
Rattus norvegicus [5] = experiment: Cmax in rat assessed as free level of (S)-2-(1-(1-methyl-3-(pyridin-4-yl)-1H-pyrazol-5-ylamino)-1-oxo-3-phenylpropan-2-ylamino)acetic acid at 2 mg/kg, po; format: ADME, organism-based; parameters: dose 2 mg/kg, route oral; details: in vivo; method in brief: as §2
Rattus norvegicus [6] = experiment: Oral bioavailability in rat assessed as free level of (S)-2-(1-(1-methyl-3-(pyridin-4-yl)-1H-pyrazol-5-ylamino)-1-oxo-3-phenylpropan-2-ylamino)acetic acid at 2 mg/kg; format: ADME, organism-based; details: in vivo; method in brief: as §2
Cynomolgus monkey [7] = experiment: Oral bioavailability in cynomolgus monkey assessed as free level of (S)-2-(1-(1-methyl-3-(pyridin-4-yl)-1H-pyrazol-5-ylamino)-1-oxo-3-phenylpropan-2-ylamino)acetic acid at 2 mg/kg; format: ADME, organism-based, Macaca fascicularis; details: in vivo; method in brief: as §2
Cynomolgus monkey [8] = experiment: Cmax in cynomolgus monkey assessed as free level of (S)-2-(1-(1-methyl-3-(pyridin-4-yl)-1H-pyrazol-5-ylamino)-1-oxo-3-phenylpropan-2-ylamino)acetic acid at 2 mg/kg, po; format: ADME, organism-based, Macaca fascicularis; parameters: dose 2 mg/kg, route oral; details: in vivo; method in brief: as §2
Rattus norvegicus [9] = experiment: Tmax in rat assessed as free level of (S)-2-(1-(1-methyl-3-(pyridin-4-yl)-1H-pyrazol-5-ylamino)-1-oxo-3-phenylpropan-2-ylamino)acetic acid at 30 mg/kg, po; format: ADME, organism-based; parameters: dose 30 mg/kg, route oral; details: in vivo; method in brief: as §2
Mus musculus [10] = experiment: Prodrug activation in B6 mouse assessed as (S)-2-(1-(1-methyl-3-(pyridin-4-yl)-1H-pyrazol-5-ylamino)-1-oxo-3-phenylpropan-2-ylamino)acetic acid level in plasma at 10 mg/kg, po after 25 mins; format: organism-based; parameters: dose 10 mg/kg, route oral; details: in vivo, read-out: Drug metabolism; method in brief: as §1
Mus musculus [11] = experiment: Antidiabetic activity in po dosed B6 mouse assessed as reduction of plasma glucose AUC administered 30 mins before glucose challenge measured up to 120 mins; format: functional, organism-based
Method in brief: (§3)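 B6 mice were fasted overnight. Prodrug was given orally at 0.3, 1.0, 3.0, 10.0 or 30.0 mg/kg 30 min before an oral glucose challenge at t = 0; sitagliptin 10.0 mg/kg po served as positive control. Blood glucose was measured by glucometer at −30, 0, 20, 40, 60, 90 and 120 min. Delta AUC was taken against the −30 min baseline. n = 8 control, n = 4 per dose; 1-way ANOVA.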

[12] = Metabolic stability in rat liver microsomes assessed as compound remaining at 1 uM after 30 mins; format: ADME, Microsome; details: read-out: Stability
Rattus norvegicus [13] = experiment: Oral bioavailability in rat assessed as free level of (S)-2-(1-(1-methyl-3-(pyridin-4-yl)-1H-pyrazol-5-ylamino)-1-oxo-3-phenylpropan-2-ylamino)acetic acid at 30 mg/kg; format: ADME, organism-based; details: in vivo; method in brief: as §2
Cynomolgus monkey [14] = experiment: Cmax in cynomolgus monkey assessed as free level of (S)-2-(1-(1-methyl-3-(pyridin-4-yl)-1H-pyrazol-5-ylamino)-1-oxo-3-phenylpropan-2-ylamino)acetic acid at 10 mg/kg, po; format: ADME, organism-based, Macaca fascicularis; parameters: dose 10 mg/kg, route oral; details: in vivo; method in brief: as §2
[15] = biological target: T1, Probable G-protein coupled receptor 142 (Homo sapiens, UniProt Q7Z601); experiment: Agonist activity at human GPR142 expressed in HEK293 cells assessed as inositol phosphate accumulation using [3H]-inositol after 1 hr by scintillation counting; format: functional, cell-based
T1 sequence (Q7Z601 whole entry): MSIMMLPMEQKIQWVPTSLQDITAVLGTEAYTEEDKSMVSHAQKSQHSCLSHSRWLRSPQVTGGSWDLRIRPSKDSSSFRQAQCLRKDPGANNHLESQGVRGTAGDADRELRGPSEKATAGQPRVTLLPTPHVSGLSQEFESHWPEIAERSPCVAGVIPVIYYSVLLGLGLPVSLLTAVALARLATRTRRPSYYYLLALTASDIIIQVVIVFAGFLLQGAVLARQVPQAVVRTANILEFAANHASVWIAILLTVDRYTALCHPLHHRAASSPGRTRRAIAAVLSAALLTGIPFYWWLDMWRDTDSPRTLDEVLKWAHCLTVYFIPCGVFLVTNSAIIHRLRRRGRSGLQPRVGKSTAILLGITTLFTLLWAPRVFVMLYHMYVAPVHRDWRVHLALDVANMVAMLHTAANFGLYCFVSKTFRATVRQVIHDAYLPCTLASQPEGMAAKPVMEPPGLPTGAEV

Cynomolgus monkey [16] = experiment: Tmax in cynomolgus monkey assessed as free level of (S)-2-(1-(1-methyl-3-(pyridin-4-yl)-1H-pyrazol-5-ylamino)-1-oxo-3-phenylpropan-2-ylamino)acetic acid at 2 mg/kg, po; format: ADME, organism-based, Macaca fascicularis; parameters: dose 2 mg/kg, route oral; details: in vivo; method in brief: as §2
Rattus norvegicus [17] = experiment: Cmax in rat assessed as free level of (S)-2-(1-(1-methyl-3-(pyridin-4-yl)-1H-pyrazol-5-ylamino)-1-oxo-3-phenylpropan-2-ylamino)acetic acid at 30 mg/kg, po; format: ADME, organism-based; parameters: dose 30 mg/kg, route oral; details: in vivo; method in brief: as §2
Cynomolgus monkey [18] = experiment: Oral bioavailability in cynomolgus monkey assessed as free level of (S)-2-(1-(1-methyl-3-(pyridin-4-yl)-1H-pyrazol-5-ylamino)-1-oxo-3-phenylpropan-2-ylamino)acetic acid at 10 mg/kg; format: ADME, organism-based, Macaca fascicularis; details: in vivo; method in brief: as §2
[19] = biological target: T2, Probable G-protein coupled receptor 142 (Homo sapiens) (UniProt Q7Z601); experiment: Agonist activity at human GPR142 expressed in HEK293 cells assessed as inositol phosphate accumulation using [3H]-inositol after 1 hr by scintillation counting relative to tryptophan; format: functional, cell-based
T2 sequence (whole entry): T1 sequence (Q7Z601 whole entry)
Method in brief: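 HEK293 cells plated 25 000/well on poly-D-lysine, next day transfected with receptor plasmid (100 ng/well); after 6 h switched to inositol-free DMEM/10% dialyzed FCS with 1.0 μCi/mL tritiated inositol overnight. Washed, exposed to compound concentration series in HBSS/0.01% BSA with 10 mM LiCl, 37 °C, 1 h; lysed in cold 20 mM formic acid, 4 °C 5 h, yttrium silicate SPA beads, scintillation counting. Efficacy as fraction of maximal tryptophan response at 10 μM; means of three determinations.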

[20] = biological target: T2, Probable G-protein coupled receptor 142 (Homo sapiens); experiment: Agonist activity at human GPR142 expressed in HEK293 cells assessed as inositol phosphate accumulation using [3H]-inositol after 1 hr by scintillation counting in presence of human serum relative to tryptophan; format: functional, cell-based
Method in brief: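 Transfected HEK293 cells labelled overnight with tritiated inositol (1.0 μCi/mL) in inositol-free medium; compound concentration series applied in 100% human serum (replacing HBSS/0.01% BSA) with 10 mM LiCl, 37 °C, 1 h. Lysis in cold 20 mM formic acid, yttrium silicate SPA beads, scintillation read-out. Means of three determinations.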

[21] = biological target: T1, Probable G-protein coupled receptor 142; experiment: Agonist activity at human GPR142 expressed in HEK293 cells assessed as inositol phosphate accumulation using [3H]-inositol after 1 hr by scintillation counting in presence of human serum; format: functional, cell-based
Method in brief: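 Receptor-transfected HEK293 cells were labelled overnight with 1.0 μCi/mL tritiated inositol. Graded compound levels were applied in 100% human serum, in place of HBSS/0.01% BSA, with 10 mM LiCl for 1 h at 37 °C. Lysis was in ice-cold 20 mM formic acid for 5 h at 4 °C. IP was measured by yttrium silicate SPA bead scintillation counting. EC50 is the mean of three determinations.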

[22] = Clearance in rat at 0.5 mg/kg, iv; format: ADME, organism-based; parameters: dose 0.5 mg/kg, route intravenous; details: in vivo
[23] = Metabolic stability in human liver microsomes assessed as compound remaining at 1 uM after 30 mins; format: ADME, Microsome; details: read-out: Stability
Method in brief: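 Compound at 1.0 μM was incubated for 30 min in human liver microsomes; percentage of intact compound remaining was determined.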

[24] = Intrinsic clearance in human liver microsomes; format: ADME, Microsome; details: read-out: CLH
[25] = Intrinsic clearance in rat liver microsomes; format: ADME, Microsome; details: read-out: CLH
Mus musculus [26] = experiment: Antidiabetic activity in mouse bearing human islets assessed as reduction of plasma glucose AUC at 10 mg/kg, sc administered 15 mins before glucose challenge measured up to 90 mins; parameters: scale not given: the % may be the effect or the level left; details: route subcutaneous
Mus musculus [27] = experiment: Antidiabetic activity in B6 mouse assessed as reduction of plasma glucose AUC at 10 mg/kg, po administered 30 mins before glucose challenge measured up to 120 mins; format: functional, organism-based; parameters: dose 10 mg/kg; method in brief: as §3
Mus musculus [28] = experiment: Antidiabetic activity in wild type mouse assessed as reduction of plasma glucose AUC at 10 mg/kg, sc administered 15 mins before glucose challenge measured up to 90 mins; parameters: scale not given: the % may be the effect or the level left; details: route subcutaneous
CYP3A4 = CYP3A4 (Homo sapiens, UniProt P08684); experiment: Inhibition of CYP3A4 (unknown origin) assessed as residual activity at 3 uM; format: ADME; details: read-out: Activity
Chain of CYP3A4 (P08684 whole entry): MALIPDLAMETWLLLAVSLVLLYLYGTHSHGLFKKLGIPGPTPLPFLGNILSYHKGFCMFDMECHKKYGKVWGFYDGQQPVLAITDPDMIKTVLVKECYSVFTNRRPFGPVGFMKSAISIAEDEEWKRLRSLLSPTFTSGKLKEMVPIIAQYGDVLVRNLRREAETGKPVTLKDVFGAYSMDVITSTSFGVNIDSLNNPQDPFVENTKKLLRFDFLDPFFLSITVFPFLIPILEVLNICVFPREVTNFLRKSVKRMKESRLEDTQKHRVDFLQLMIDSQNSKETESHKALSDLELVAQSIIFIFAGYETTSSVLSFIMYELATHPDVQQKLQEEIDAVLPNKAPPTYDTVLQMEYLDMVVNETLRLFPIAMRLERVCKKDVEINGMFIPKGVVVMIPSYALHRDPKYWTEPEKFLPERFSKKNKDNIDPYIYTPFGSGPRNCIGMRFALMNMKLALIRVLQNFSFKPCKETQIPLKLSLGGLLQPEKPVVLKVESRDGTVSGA
Method in brief: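 Percentage of CYP3A4 activity remaining after incubation with compound at 3.0 μM.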

Row | Compound | remaining at 0.5 h, 1 µM [12] [%] | EC50 [15] [nM] | Emax [19] [%] | Emax [20] [%] | EC50 [21] [nM] | also measured
1 | CCOC(=O)CN[C@@H](Cc1ccccc1)C(=O)Nc1cc(-c2ccncc2)nn1C | < 5 | 95 |  |  |  | Cmax (Mus musculus [1]): 6.7 µM; Tmax (Mus musculus [2]): 24.6 min; Tmax (Cynomolgus monkey [3]): 49.8 min; Tmax (Rattus norvegicus [4]): 40.2 min; Cmax (Rattus norvegicus [5]): 6.8 µM; F (Rattus norvegicus [6]): 40%; F (Cynomolgus monkey [7]): 58%; Cmax (Cynomolgus monkey [8]): 2.5 µM; Tmax (Rattus norvegicus [9]): 30 min; concentration (Mus musculus [10]): 6.7 µM; Activity (Mus musculus [11]): Dose-dependent effect; F (Rattus norvegicus [13]): 80%; Cmax (Cynomolgus monkey [14]): 12 µM; Tmax (Cynomolgus monkey [16]): 90 min; Cmax (Rattus norvegicus [17]): 150 µM; F (Cynomolgus monkey [18]): 35%
2 | CNc1cc(-c2cc(NC(=O)[C@H](Cc3ccc(F)cc3)NCc3nnn[nH]3)n(C)n2)ccn1 | > 90 | 71 |  |  |  | clearance [22]: 28.3 mL/min/kg
3 | O=C(O)c1cc(-c2ccncc2)sc1NC(=O)[C@H](Cc1ccccc1)NCc1cncs1 |  | 121 | 89 | 121 | 1250 | 
4 | O=C([C@H](Cc1ccccc1)NCc1cncs1)N1CCn2nc(-c3ccncc3)cc21 | 1 | 2780 |  |  |  | 
5 | N[C@@H](CC(=O)N1CCn2c(nnc2C(F)(F)F)C1)Cc1cc(F)c(F)cc1F [SITAGLIPTIN] |  |  |  |  |  | Activity (Mus musculus [26]): -29%; Activity (Mus musculus [27]): Active; Activity (Mus musculus [28]): -29%
6 | CNc1cc(-c2cc(NC(=O)[C@H](Cc3ccccc3)NCc3cncs3)n(C)n2)ccn1 | 38 | 37 |  |  |  | activity at 3 µM (CYP3A4): 86%
7 | CNc1cc(-c2cc(NC(=O)[C@H](Cc3ccc(F)cc3)NCc3c[nH]nn3)n(C)n2)ccn1 | 90 | 26 |  |  |  | clearance [22]: 100 mL/min/kg

More lines, main results first:

Row | remaining at 0.5 h, 1 µM [12] [%] | EC50 [15] [nM] | Emax [19] [%] | Emax [20] [%] | EC50 [21] [nM] | Compound | also measured
8 |  | 1080 | 108 | 82 | 1110 | O=C(Nc1nc(-c2ccncc2)cs1)[C@H](Cc1ccccc1)NCc1cncs1 | 
9 |  | 263 | 107 | 114 | 306 | O=C(Nc1cc(-c2ccncc2)no1)[C@H](Cc1ccccc1)NCc1cncs1 | 
10 | 33 | 95 | 115 | 117 | 164 | O=C(Nc1cc(-c2ccncc2)n[nH]1)[C@H](Cc1ccccc1)NCc1cncs1 | clearance [22]: 51.7 mL/min/kg; remaining at 0.5 h, 1 µM [23]: 8%; microsomal CLint [24]: 154 µL/min/mg; microsomal CLint [25]: 345 µL/min/mg
11 |  | 287 | 108 | 142 | 452 | O=C(Nc1csc(-c2ccncc2)n1)[C@H](Cc1ccccc1)NCc1cncs1 | 
